Measurements: PubChem BioAssay
Activity calls are given as the source filed them.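 Rule for the calls, unless noted: active = viability loss from added drug above about 55%, and viability with drug at most 40%, in both replicates (limit read from the data, passing the limit was not always enough); inconclusive = both conditions met in only one replicate; inactive = neither replicate meets both conditions.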

Assays:
[1] = reduced viability of SK-BR-3 breast cancer cells – cell-based, 24 h, human, pilot screen (AID 572;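 active = viability at or below 10% of carrier control in both of two separate runs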;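 note: compound exposure lasted between 18 and 24 h rather than exactly 24 h; 100% = carrier-treated control wells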); settings: SK-BR-3 viability, CellTiter-Glo luminescence, at 10 µM, stronger effect = lower value
[2] = HUVEC growth inhibition – cell-based, human, primary screen (AID 575;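 active = viability at or below 30% in both replicate assays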;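 note: 100% = median of untreated cell wells with 0.1% DMSO on each plate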); settings: HUVEC proliferation, CellTiter-Glo luminescence, 72 h; at 10 µM; stronger effect = lower value
Procedure, shortened: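 Test system: primary human umbilical vein endothelial cells. Quantity: 1250 cells/well. Compound: single 10 µM dose, 0.1% DMSO, from 5x medium stock. Timing: 72 h treatment at 37 °C. Detection: ATP-based CellTiter-Glo luminescent read. Benchmarks: vehicle and MePR control wells. Format: 384-well plates coated with collagen.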

[3] = MRP1 drug-resistance reversers in H69AR cells – cell-based, doxorubicin co-treatment, pilot screen (AID 601); settings: CellTiter-Glo, 72 h, at 10 µM; for differential viability (reversal): stronger effect = higher value
[4] = yeast transport mutant growth inhibition pilot in 384-well plates, post-Golgi transport modulator project (AID 636; in the data active = inhibition above about 31%); settings: absorbance 615 nm, about 18 h, stronger effect = higher value
[5] = growth suppression of yeast trafficking mutant, preliminary HTS, modulators of trafficking downstream of Golgi apparatus project, 1536-format plate, OD 615 nm (AID 637; in the data active = inhibition above about 30%); settings: yeast transport mutant growth, absorbance 615 nm, 18 h; stronger effect = higher value
[6] = H69AR cells + 2 uM doxorubicin, measured here: viability with 2 uM doxorubicin, stronger effect = lower value
[7] = H69AR cells, compound alone cytotoxicity

Compound	viability [1]	viability [2]	differential viability (reversal) ([3]; H69AR cells + 2 uM doxorubicin)	viability [3, 6] [%]	viability [3, 7] [%]	inhibition [4]	inhibition [5]
COC1=CC(=O)CC(C)C12Oc1c(Cl)c(OC)cc(OC)c1C2=O (centres undefined)	100% (inactive)	62.8% (inactive)	-31.8% (inactive)	50	18.1	-2.99% (inactive)	-5.67% (inactive)
CCCCCC(=O)O[C@]1(C(C)=O)CC[C@H]2[C@@H]3CCC4=CC(=O)CC[C@]4(C)[C@H]3CC[C@@]21C	93% (inactive)	4.16% (active)	20.6% (inactive)	2.59	23.1	5.84% (inactive)	-2% (inactive)
CCCCc1oc2ccccc2c1C(=O)c1cc(I)c(OCCN(CC)CC)c(I)c1	91% (inactive)	2.45% (active)	-11.1% (inactive)	12.4	1.29	100% (active)	100% (active)
CCOC(=O)c1c(NC(=O)COC(=O)c2c(C)noc2C)sc2c1CCC2	63% (inactive)	35.6% (inactive)	0.845% (inactive)	47	47.8	-8.36% (inactive)	-3.87% (inactive)
Cc1ccc(Cn2c(=N)c(C(=O)NCc3ccco3)cc3c(=O)n4ccccc4nc32)cc1	78% (inactive)	96.1% (inactive)	-0.275% (inactive)	47.4	47.1	-5.81% (inactive)	-4.36% (inactive)
O=C(Nc1cnn(C23CC4CC(CC(C4)C2)C3)c1)c1cnn2c(C(F)(F)F)cc(-c3ccco3)nc12	95% (inactive)	58% (inactive)	1.52% (inactive)	51.8	53.3	-0.82% (inactive)	8.39% (inactive)
COc1ccccc1NC(=O)N(Cc1ccco1)Cc1cc2c(C)ccc(C)c2[nH]c1=O	70% (inactive)	71.1% (inactive)	-28.8% (inactive)	50.9	22.1	-2.88% (inactive)	-2.55% (inactive)
N=c1c(C(=O)NCc2ccccc2)cc2c(=O)n3ccccc3nc2n1Cc1ccco1	93% (inactive)	79.2% (inactive)	-13.5% (inactive)	65.5	52.1	-4.25% (inactive)	0.32% (inactive)
COc1ccc2cc(C(c3nnnn3C(C)(C)C)N3CCc4ccccc4C3)c(=O)[nH]c2c1 (centres undefined)	81% (inactive)	48.3% (inactive)	26% (inactive)	23.1	49.1	-5.33% (inactive)	-2.36% (inactive)
CC1Cc2ccccc2N1CC(=O)NC(=O)NCc1ccco1 (centres undefined)	85% (inactive)	89.6% (inactive)	-30.2% (inactive)	70.1	39.9	-0.27% (inactive)	2.36% (inactive)
CCOC(=O)c1[nH]c(CSc2nnc(-c3ccc(OC)cc3)o2)c(C(=O)OCC)c1C	56% (inactive)	72.3% (inactive)	0.61% (inactive)	37.4	38	-3.24% (inactive)	-4.36% (inactive)
CC1CCN(CCc2nc3cc(NS(=O)(=O)c4ccc(F)cc4)ccc3n2C)CC1	89% (inactive)	77.6% (inactive)	-3.08% (inactive)	55.5	52.4	-2.33% (inactive)	0.97% (inactive)
O=C(Nc1ccc(-c2nc3ncccc3o2)cc1)c1ccc(Br)o1	97% (inactive)	104% (inactive)	-4.05% (inactive)	53.2	49.2	-2.13% (inactive)	-0.36% (inactive)
CC(C)(C)OC(=O)N1CC=C2C(C#N)=C(N)C(C#N)(C#N)C(c3cccs3)C2C1 (centres undefined)	65% (inactive)	53.9% (inactive)	-5.04% (inactive)	57.8	52.8	-1.92% (inactive)	-0.16% (inactive)
COC(=O)c1ccc(CSc2ncnc3c2nnn3-c2ccc(OC)cc2)o1	87.5% (inactive)	88% (inactive)	-10.7% (inactive)	71.6	60.9	-1.97% (inactive)	6.07% (inactive)
CC(=O)O[C@H]1C(=O)[C@]2(C)[C@H]([C@H](OC(=O)c3ccccc3)[C@]3(O)C[C@H](OC(=O)[C@H](O)[C@@H](NC(=O)c4ccccc4)c4ccccc4)C(C)=C1C3(C)C)[C@]1(OC(C)=O)CO[C@@H]1C[C@@H]2O	67% (inactive)	38.8% (inactive)	-69.2% (inactive)	81.8	12.6	0.52% (inactive)	-0.67% (inactive)
CC(C)(C)c1ccc(C(O)CCCN2CCC(C(O)(c3ccccc3)c3ccccc3)CC2)cc1 (centres undefined)	91% (inactive)	1.7% (active)	0.38% (inactive)	1.16	1.54	-1.95% (inactive)	-1% (inactive)
CCOC(=O)N1CCN(CC(=O)Nc2cc(C)nn2-c2nc3ccccc3s2)CC1	74% (inactive)	57% (inactive)	-1.56% (inactive)	39.2	37.7	-0.39% (inactive)	2.46% (inactive)
CCCc1[nH]nc2c1C(c1cn[nH]c1-c1ccc(F)cc1)C(C#N)=C(N)O2 (centres undefined)	98.5% (inactive)	48.3% (inactive)	-8.32% (inactive)	53.7	45.4	-2.21% (inactive)	2.95% (inactive)

Compound	viability [1]	viability [2]	differential viability (reversal) ([3]; H69AR cells + 2 uM doxorubicin)	viability [3, 6] [%]	viability [3, 7] [%]	inhibition [4]	inhibition [5]
COc1cc([C@@H]2c3cc4c(cc3[C@H](O)[C@H]3COC(=O)[C@H]23)OCO4)cc(OC)c1OC	101% (inactive)	33.9% (inactive)	-32.5% (inactive)	63.7	31.2	-2.99% (inactive)	-5.67% (inactive)
Oc1c(Cl)cc(Cl)cc1Sc1cc(Cl)cc(Cl)c1O	143% (inactive)	1.36% (active)	0.46% (inactive)	11	11.4	-0.78% (inactive)	100% (active)
Cc1[nH]nc2c1C1(C(=O)N(Cc3ccc(Cl)cc3)c3ccccc31)C(C#N)=C(N)O2 (centres undefined)	94% (inactive)	90% (inactive)	-39.8% (inactive)	92	52.2	-4.32% (inactive)	0.18% (inactive)
CCOC(=O)C1CCN(CC(=O)Nc2c(C(=O)OC)[nH]c3ccc(Cl)cc23)CC1	103% (inactive)	65.5% (inactive)	34.9% (inactive)	23.5	58.4	-4.4% (inactive)	3.09% (inactive)
CN(C)CCCN1c2ccccc2Sc2ccc(Cl)cc21	71% (inactive)	2.62% (active)	-26.7% (inactive)	28.3	1.67	-0.91% (inactive)	7.17% (inactive)
COc1cc(NC(=O)c2ccco2)c(OC)cc1NC(=O)CCC(=O)Nc1cc(C)cc(C)c1	106% (inactive)	42.5% (inactive)	-16.3% (inactive)	69.4	53.1	-6.58% (inactive)	-0.95% (inactive)
COc1ccc(CCn2c(=N)c(C(=O)NCc3ccco3)cc3c(=O)n4ccccc4nc32)cc1	73% (inactive)	57.9% (inactive)	-8.4% (inactive)	64.5	56.1	-6.76% (inactive)	-8.33% (inactive)
CC(=O)O[C@@]12CO[C@@H]1C[C@H](O)[C@@]1(C)C(=O)[C@H](O)C3=C(C)[C@@H](OC(=O)[C@H](O)[C@@H](NC(=O)OC(C)(C)C)c4ccccc4)C[C@](O)([C@@H](OC(=O)c4ccccc4)[C@H]21)C3(C)C	130% (inactive)	40.7% (inactive)	-79.6% (inactive)	98.8	19.2	-4.03% (inactive)	-2.33% (inactive)
CCCOc1ccc2nc(NC(=O)OC)[nH]c2c1	95% (inactive)	37.3% (inactive)	-30.4% (inactive)	57.3	26.9	-0.52% (inactive)	-1.5% (inactive)
N#Cc1cc2c(nc1SCC(=O)Nc1sc3c(c1C#N)CCC3)CCCCC2	82% (inactive)	79.5% (inactive)	-16.5% (inactive)	57.4	40.9	-7.84% (inactive)	-8.91% (inactive)
C/C=C(/C(=C/C)c1ccc(O)cc1)c1ccc(O)cc1	123% (inactive)	54.9% (inactive)	-57.5% (inactive)	85.2	27.6	0.65% (inactive)	25% (inactive)
Cc1cc(C(=O)CSc2nc3ccccc3n2CCC#N)c(C)n1Cc1cccs1	58% (inactive)	110% (inactive)	-1.21% (inactive)	32.9	31.7	-5.41% (inactive)	-3.09% (inactive)
OCCN1CCN(CCCN2c3ccccc3Sc3ccc(Cl)cc32)CC1	53% (inactive)	1.56% (active)	-3.86% (inactive)	5.27	1.41	-3.38% (inactive)	47.3% (active)
O=C(CN1CCN(Cc2ccc3c(c2)OCO3)CC1)N1CCc2[nH]c3ccc(F)cc3c2C1	96% (inactive)	58.8% (inactive)	-8.87% (inactive)	61.4	52.5	-2.13% (inactive)	-6% (inactive)
C=C(C)C1Cc2c(C)nn(-c3nc(C)cc(C)n3)c2C1 (centres undefined)	105% (inactive)	71.7% (inactive)	-21.4% (inactive)	73.7	52.3	-6.58% (inactive)	13.4% (inactive)
O=C1NC2c3ccccc3C(=O)N2c2c1cnn2-c1ccccc1 (centres undefined)	98% (inactive)	80.3% (inactive)	-35.4% (inactive)	86	50.6	0.68% (inactive)	0.91% (inactive)
CCN(CC)c1ccc2c(c1)CCCN2	86.5% (inactive)	95.9% (inactive)	-13.2% (inactive)	56.6	43.4	-4.21% (inactive)	1.64% (inactive)
COc1cc(C2Nc3cccc4cccc(c34)N2)cc(OC)c1O	92.5% (inactive)	57.5% (inactive)	-14.8% (inactive)	70	55.2	-0.92% (inactive)	-4.76% (inactive)
